Assay results taken from article PMC6422976 (Osteoporosis International, 2018).

What was measured:
[1] = Comparative single-dose PK of teriparatide; assay type: in vivo, human; settings: for tlast / Cmax / tmax / AUC0-tlast: single 20 μg/80 μL s.c. dose, N = 51; for tlast: AM ± SD; for Cmax: ELISA; for Cmax / AUC0-tlast: GM (GCV%); for tmax: Median (Minimum, Maximum); for AUC0-tlast: abdomen, PTH(1-34) ELISA
Procedure, shortened: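 Randomised, double-blind, two-period, two-sequence cross-over in healthy women aged 18–55 y (BMI 18.5–27.0 kg/m2). Single 20 μg/80 μL s.c. abdominal injection of test or reference teriparatide at hour 0, with a 24 h washout. Plasma sampled pre-dose and at 10–240 min. High-sensitivity human PTH(1-34) ELISA. Non-compartmental parameters; ANOVA on ln values; geometric mean test/reference ratios with 94.12% CI (α 0.0294, two-stage design).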

[2] = Safety: treatment emergent adverse events in healthy women; assay type: in vivo, human; settings: single 20 μg s.c.; for TEAE: General disorders and administration site conditions: number of subjects (%)
Procedure, shortened: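 Healthy women received single 20 μg/80 μL s.c. injections in each cross-over period. Monitoring covered physical examinations, vital signs, ECGs, pulse oximetry, adverse events, injection-site reactions and clinical laboratory tests. Adverse events in the washout were assigned to the preceding treatment. Results were summarised per treatment arm as subject counts; Fisher's exact test.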

[3] = tested on: serum calcium; test: Serum calcium; assay type: in vivo, human; settings: for Serum-corrected calcium Cmax, mean / Serum-corrected calcium tmax, mean / Serum-corrected calcium AUC0-tlast, geom. mean / Serum-corrected calcium Cmax, geom. mean / Serum-corrected calcium AUC0-tlast, median / Serum-corrected calcium Cmax, median / Serum-corrected calcium tmax, median: single 20 μg/80 μL s.c. injection, healthy women, N = 53; for Serum-corrected calcium Cmax, mean / Serum-corrected calcium tmax, mean: arithmetic mean; for Serum-corrected calcium AUC0-tlast, geom. mean / Serum-corrected calcium Cmax, geom. mean: geometric mean
Procedure, shortened: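 Serum drawn within 2.5 h before dosing and at 120, 180 and 240 min and 6, 8 and 12 h after a single 20 μg/80 μL s.c. dose. Total calcium measured photometrically via the NM-BAPTA complex under alkaline conditions (LLOQ 0.8 mg/dl). Values albumin-corrected as Ca (mmol/L) + ((40 − ALB (g/L)) × 0.02). AUC0-tlast, Cmax and tmax calculated.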

[4] = after at least 12 months of treatment, 20 μg daily s.c. doses; cited from earlier work
[5] = RGB-10/reference, two-stage design
[6] = RGB-10/reference, two-stage design, acceptance range 80.00–125.00%
[7] = geometric mean ratio = 100 * (RGB-10/reference)
[8] = geometric least-squares mean from ANOVA, single 20 μg s.c., healthy women

Substance: teriparatide [RGB-10]
- bioequivalence conclusion ([1]; 94.12% CIs of GMRs of AUC0-tlast and Cmax within 80–125%): bioequivalent
- 94.12% CI of GMR, AUC0-inf [1, 5]: 83.75–96.33%
- 94.12% CI of GMR, t1/2 [1, 5]: 83.28–100.29%
- 94.12% CI of GMR, AUC0-tlast [1, 6]: 85.20–98.60%
- 94.12% CI of GMR, Cmax [1, 6]: 85.51–99.52%
- extent, total extent and peak teriparatide exposure (AUC0-tlast, AUC0-inf, Cmax) lower than for the reference ([1]; based on GMR, plasma): 8 to 10%
- GMR% AUC0-inf [1, 7]: 89.82%
- GMR% AUC0-tlast [1, 7]: 91.66%
- GMR% Cmax [1, 7]: 92.25%
- GMR% t1/2 [1, 7]: 91.39%
- tlast ([1]; healthy women): 2.49 ± 0.729 h
- Cmax ([1]; healthy women): 82.4 (40.1%) pg/mL
- tmax ([1]; healthy women): 0.334 (0.166, 0.585) h
- AUC0-tlast ([1]; healthy women): 91.8 (40.9%) pg*h/mL
- half-life shorter than for the reference ([1]; in vivo): 9%
- mean CL/F higher than for the reference product ([1]; in vivo): approximately 13%
- mean Vz/F compared with the reference ([1]; in vivo): similar
- TEAE: General disorders and administration site conditions [2]: 13 (24%)
- serious adverse events (SAEs) [2]: no SAEs observed
- 95% CIs of the GMR of corrected calcium ([3]; RGB-10/reference): 99–101%
- GMR of serum calcium AUC ([3]; RGB-10/reference): 99.93%
- GMR of serum calcium Cmax ([3]; RGB-10/reference): 99.87%
- median difference of serum calcium tmax ([3]; RGB-10 versus reference): 0.001
- Serum-corrected calcium Cmax, mean [3]: 2.35 mmol/L
- Serum-corrected calcium tmax, mean [3]: 5.21 h
- Serum-corrected calcium AUC0-tlast, geom. mean [3]: 27.59 mmol·h/L
- Serum-corrected calcium Cmax, geom. mean [3]: 2.35 mmol/L
- Serum-corrected calcium AUC0-tlast, median [3]: 27.56 mmol·h/L
- Serum-corrected calcium Cmax, median [3]: 2.34 mmol/L
- Serum-corrected calcium tmax, median [3]: 6.00 h

Substance: teriparatide [Reference, reference compound]
- patients with anti-teriparatide antibodies [4]: 2.8%
- AUC0-inf, geometric LSM [1, 8]: 0.11566 ng·h/mL
- AUC0-tlast, geometric LSM [1, 8]: 0.10086 ng·h/mL
- Cmax, geometric LSM [1, 8]: 0.09018 ng/mL
- t1/2, geometric LSM [1, 8]: 0.72 h
- tlast ([1]; healthy women): 2.58 ± 0.707 h
- Cmax ([1]; healthy women): 89.2 (37.1%) pg/mL
- tmax ([1]; healthy women): 0.417 (0.167, 0.667) h
- AUC0-tlast ([1]; healthy women): 99.0 (35.0%) pg*h/mL
- TEAE: General disorders and administration site conditions [2]: 8 (15%)
- Serum-corrected calcium Cmax, mean [3]: 2.35 mmol/L
- Serum-corrected calcium tmax, mean [3]: 5.03 h
- Serum-corrected calcium AUC0-tlast, geom. mean [3]: 27.61 mmol·h/L
- Serum-corrected calcium Cmax, geom. mean [3]: 2.35 mmol/L
- Serum-corrected calcium AUC0-tlast, median [3]: 27.56 mmol·h/L
- Serum-corrected calcium Cmax, median [3]: 2.34 mmol/L
- Serum-corrected calcium tmax, median [3]: 6.00 h
